The source of these data is ChEMBL document CHEMBL1125478, “The discovery of (2S,3S)-cis-2-(diphenylmethyl)-N-[(2-methoxyphenyl)methyl]-1- azabicyclo[2.2.2]-octan-3-amine as a novel, nonpeptide substance P antagonisst” (J Med Chem, 1992).

Experiment [1] deals with Cavia porcellus. Description: (§1) Inhibition of SP-induced plasma extravasation in guinea pig after peroral administration at a dose 15 mg/kg. Type of experiment: functional. Particulars: route oral. A digest of the protocol:
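Male Hartley guinea pigs (350-400 g), pentobarbital-anaesthetised; Evans Blue 30 mg/kg iv, then 5 min later SP (20 nM, 50 μL/site) intradermally. Dorsal skin punches extracted in formamide 24 h, 60 °C; OD 600 nm.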

Experiment [2] relates to Cavia porcellus. Description: Inhibition of capsaicin-induced plasma extravasation in guinea pig ureter after intraperitoneal injection. Type of experiment: functional. Particulars: ip. In short, it runs like this:
(§2)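 Fasted male Hartley guinea pigs (300-400 g), pentobarbital-anaesthetised; Evans Blue 30 mg/kg iv, then capsaicin 30 μM, 10 mL intraperitoneally. Compound 10 mg/kg po 1 h prior. Ureter removed after 10 min, formamide-extracted 24 h at 60 °C, OD 600 nm.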

The test system of the next experiment is Rattus norvegicus. Description: Inhibition of SP-induced salvation after intraperitoneal administration of the durg at a concentration of 50 mg/kg in rats. It counts as functional. Particulars: ip. In short, it runs like this:
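Fasted male Sprague-Dawley rats given compound 50 mg/kg ip in 0.05 N HCl, or saline, 30 min before SP 4.7 nmol/kg by tail vein under pentobarbital. Saliva collected on preweighed swabs until response subsided (about 4 min), weighed. Percent inhibition of SP response.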

In another experiment the target is Substance-P receptor (Homo sapiens, UniProt P25103). The experiment can be described thus: Binding affinity towards Tachykinin receptor 1 in human IM-9 cells using [3H]-substance P as ligand. Type of experiment: cell-based. A digest of the protocol: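 Displacement of [³H]SP (0.5 nM final) from human IM-9 cell preparation in 50 mM TRIS-HCl pH 7.7 with MnCl2, BSA, bacitracin, leupeptin, […], phosphoramidon; 20 min, room temperature, dark. Filtration on polyethylenimine-soaked GF/B filters, scintillation counting. IC50 from six-point curves, duplicates; mean ± SEM of three experiments.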

For experiment [3], the species on record is Cavia porcellus. The experiment can be described thus: Inhibition of capsaicin-induced plasma extravasation after 10 mL injection of 30 uM capsaicin in to the peritoneal cavity of guinea pig ureter. Type of experiment: functional. A digest of the protocol:
as §2

For experiment [4], the species on record is Cavia porcellus. The experiment can be described thus: Ability to block SP-induced excitation of neurons in the locus coeruleus in guinea pig brain. Type of experiment: functional.
The subject of experiment [5] is Cavia porcellus. The experiment is described as §1. It counts as functional. Particulars: route oral. In short, it runs like this: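 Male Hartley guinea pigs (350-400 g), pentobarbital-anaesthetised; Evans Blue 30 mg/kg iv, then 5 min later SP (20 nM, 50 μL/site) intradermally. Compound 15 mg/kg po 1 h before SP. Dorsal skin punches extracted in formamide 24 h, 60 °C; OD 600 nm. Percent inhibition or ED50 with 95% confidence limits.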
This is another data set of the same source.

In the next experiment the target is T1, Neuromedin-K receptor (Cavia porcellus, UniProt P30098).
T1 sequence (P30098 whole entry): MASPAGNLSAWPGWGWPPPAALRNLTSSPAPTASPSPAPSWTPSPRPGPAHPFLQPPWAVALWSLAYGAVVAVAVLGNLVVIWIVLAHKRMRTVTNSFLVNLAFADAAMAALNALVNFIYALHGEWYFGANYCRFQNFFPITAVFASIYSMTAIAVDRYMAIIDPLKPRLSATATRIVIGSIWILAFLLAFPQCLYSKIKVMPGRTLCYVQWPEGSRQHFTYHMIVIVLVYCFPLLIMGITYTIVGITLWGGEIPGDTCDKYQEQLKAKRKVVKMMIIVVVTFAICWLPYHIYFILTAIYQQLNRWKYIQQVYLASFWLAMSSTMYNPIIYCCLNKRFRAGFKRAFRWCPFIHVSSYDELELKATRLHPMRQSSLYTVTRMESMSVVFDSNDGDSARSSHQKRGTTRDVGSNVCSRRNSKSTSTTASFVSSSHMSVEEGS
The experiment can be described thus: Inhibitory activity against Tachykinin receptor 3 in guinea pig cortex [125I]-BH-eledoisin as radioligand. In short, it runs like this: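 Guinea pig cortical membranes (6 mg/mL) in 50 mM Tris-HCl with 1 mM MnCl₂, 50 μg/mL chymostatin, 0.02% BSA and 0.1 nM [¹²⁵I]BH-eledoisin final, with test compound, 60 min at 22 °C. Nonsaturable binding defined with 1 μM eledoisin. Filtration and radioactivity counting.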

Another experiment deals with T2, Substance-K receptor (Mesocricetus auratus, UniProt P51144).
T2 sequence (P51144 whole entry): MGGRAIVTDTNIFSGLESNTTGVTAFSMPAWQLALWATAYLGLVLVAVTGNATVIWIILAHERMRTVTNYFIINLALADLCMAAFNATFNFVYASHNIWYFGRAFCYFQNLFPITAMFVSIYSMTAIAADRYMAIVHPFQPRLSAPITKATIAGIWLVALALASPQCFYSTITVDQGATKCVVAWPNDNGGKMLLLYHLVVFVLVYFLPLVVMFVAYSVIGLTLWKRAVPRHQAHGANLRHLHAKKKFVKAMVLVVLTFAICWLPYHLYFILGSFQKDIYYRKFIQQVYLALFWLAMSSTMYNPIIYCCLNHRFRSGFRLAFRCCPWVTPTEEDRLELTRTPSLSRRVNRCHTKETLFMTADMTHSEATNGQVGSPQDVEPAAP
Description: Inhibitory activity against [125I]neurokinin binding to Tachykinin receptor 2 in hamster urinary bladder.

Substance-P receptor, sequence (P25103 whole entry): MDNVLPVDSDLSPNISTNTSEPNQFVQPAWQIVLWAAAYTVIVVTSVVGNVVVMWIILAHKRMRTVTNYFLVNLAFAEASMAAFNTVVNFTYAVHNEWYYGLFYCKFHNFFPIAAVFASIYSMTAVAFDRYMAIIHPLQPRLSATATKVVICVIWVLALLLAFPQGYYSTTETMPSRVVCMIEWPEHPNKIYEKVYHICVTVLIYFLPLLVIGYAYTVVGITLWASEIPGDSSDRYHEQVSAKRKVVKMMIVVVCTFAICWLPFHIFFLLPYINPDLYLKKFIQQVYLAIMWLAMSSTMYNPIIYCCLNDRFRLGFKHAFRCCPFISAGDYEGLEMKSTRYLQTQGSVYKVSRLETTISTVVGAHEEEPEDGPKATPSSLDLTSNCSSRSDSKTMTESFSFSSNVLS

Regarding `COc1ccccc1CN[C@@H]1C2CCN(CC2)[C@@H]1C(c1ccccc1)c1ccccc1`, in the experiment with Cavia porcellus [1], the inhibition in vivo at 15 mg/kg came to 39%. In addition, in the experiment with Cavia porcellus [2], it took a dose of 6 mg/kg to reach the 50% effect level (ED50). In addition, the inhibition in vivo at 50 mg/kg with Rattus norvegicus was under 66.9%.

With `c1ccc(CN[C@H]2C3CCN(CC3)[C@H]2C(c2ccccc2)c2ccccc2)cc1`, on Substance-P receptor, the IC50 is 16 nM. Also, in the experiment on Cavia porcellus [1], the inhibition in vivo at 15 mg/kg is -9%. Moreover, in the experiment filed under Cavia porcellus [3], the Inhibition was -21%. Further, in the experiment with Rattus norvegicus, the inhibition in vivo at 50 mg/kg was found to be 0%.

In the case of `COc1ccccc1CN[C@H]1C2CCC(CC2)[C@H]1C(c1ccccc1)c1ccccc1`, on Substance-P receptor, the IC50 was over 32000 nM. Besides, the inhibition in vivo at 15 mg/kg in the experiment with Cavia porcellus [1] was -9%. Moreover, in the experiment listed under Cavia porcellus [3], the Inhibition was -67%.

Regarding `Clc1cccc(CN[C@H]2C3CCN(CC3)[C@H]2C(c2ccccc2)c2ccccc2)c1`, the inhibition in vivo at 15 mg/kg with Cavia porcellus [1] is -6%. In addition, the Inhibition in the experiment listed under Cavia porcellus [3] came out at 23%. The inhibition in vivo at 50 mg/kg in the experiment with Rattus norvegicus was under 52.8%.

As to `Clc1ccc(CN[C@H]2C3CCN(CC3)[C@H]2C(c2ccccc2)c2ccccc2)cc1`, the inhibition in vivo at 15 mg/kg in the experiment on Cavia porcellus [1] was 8%. Besides, in the experiment listed under Cavia porcellus [3], the Inhibition worked out at 34%. Moreover, the inhibition in vivo at 50 mg/kg in the experiment on Rattus norvegicus is under 27%.

`CCc1ccccc1CN[C@H]1C2CCN(CC2)[C@H]1C(c1ccccc1)c1ccccc1` came in with an IC50 at Substance-P receptor of 16.7 nM. Besides, the inhibition in vivo at 15 mg/kg with Cavia porcellus [1] stood at 79%. The same compound yielded a median effective dose (ED50) in the experiment with Cavia porcellus [2] of 4 mg/kg. Further, the inhibition in vivo at 50 mg/kg in the experiment with Rattus norvegicus was determined as 16.7%.

On to `COc1ccccc1CN(C)[C@H]1C2CCN(CC2)[C@H]1C(c1ccccc1)c1ccccc1`, for which the inhibition in vivo at 15 mg/kg in the experiment with Cavia porcellus [1] turned out to be 13%. The Inhibition in the experiment listed under Cavia porcellus [3] is on record as -13%.

`COc1ccccc1CN[C@H]1C2CCN(CC2)[C@@H]1C(c1ccccc1)c1ccccc1`: the inhibition in vivo at 15 mg/kg with Cavia porcellus [1] came to 28%. For the same compound, the Inhibition in the experiment listed under Cavia porcellus [3] was determined as 18%. Further, the inhibition in vivo at 50 mg/kg in the experiment on Rattus norvegicus worked out at 11.3%.

Take `COc1ccccc1CN[C@H]1C2CCN(CC2)[C@H]1Cc1ccccc1`: the IC50 on Substance-P receptor turned out to be 487 nM. Further, the inhibition in vivo at 15 mg/kg in the experiment on Cavia porcellus [1] is 35%. Moreover, in the experiment filed under Cavia porcellus [3], the Inhibition is reported as -30%. Further, in the experiment on Rattus norvegicus, the inhibition in vivo at 50 mg/kg stood at 0%.

As to `COc1ccccc1CN[C@H]1C2CCN(CC2)[C@H]1C(c1ccccc1)c1ccccc1` [CP-96345], the IC50 was 90 nM in the experiment filed under Cavia porcellus [4], over 10000 nM at Neuromedin-K receptor and over 10000 nM on Substance-K receptor. The ED50 came out at 4.4 mg/kg with Cavia porcellus [5] and 2.3 mg/kg in the experiment with Cavia porcellus [2]. Also, the inhibition in vivo at 50 mg/kg with Rattus norvegicus was under 76.2%.

`Clc1ccccc1CN[C@H]1C2CCN(CC2)[C@H]1C(c1ccccc1)c1ccccc1`: the inhibition in vivo at 15 mg/kg in the experiment with Cavia porcellus [1] was determined as 38%. Besides, in the experiment with Cavia porcellus [2], the ED50 was 7 mg/kg. Besides, the inhibition in vivo at 50 mg/kg with Rattus norvegicus was under 43.9%.
